pIC50: −log10 of the molar value. Activity calls are given as the source filed them. The rule behind the calls is not given here.
Assays:
[1] = target: T1, Polyunsaturated fatty acid 5-lipoxygenase (Mus musculus, UniProt P48999); assay: Inhibition of 5-LO in mouse BMMC cells assessed as formation of LTC4 after 30 mins by enzyme immunoassay
T1 sequence (P48999 whole entry): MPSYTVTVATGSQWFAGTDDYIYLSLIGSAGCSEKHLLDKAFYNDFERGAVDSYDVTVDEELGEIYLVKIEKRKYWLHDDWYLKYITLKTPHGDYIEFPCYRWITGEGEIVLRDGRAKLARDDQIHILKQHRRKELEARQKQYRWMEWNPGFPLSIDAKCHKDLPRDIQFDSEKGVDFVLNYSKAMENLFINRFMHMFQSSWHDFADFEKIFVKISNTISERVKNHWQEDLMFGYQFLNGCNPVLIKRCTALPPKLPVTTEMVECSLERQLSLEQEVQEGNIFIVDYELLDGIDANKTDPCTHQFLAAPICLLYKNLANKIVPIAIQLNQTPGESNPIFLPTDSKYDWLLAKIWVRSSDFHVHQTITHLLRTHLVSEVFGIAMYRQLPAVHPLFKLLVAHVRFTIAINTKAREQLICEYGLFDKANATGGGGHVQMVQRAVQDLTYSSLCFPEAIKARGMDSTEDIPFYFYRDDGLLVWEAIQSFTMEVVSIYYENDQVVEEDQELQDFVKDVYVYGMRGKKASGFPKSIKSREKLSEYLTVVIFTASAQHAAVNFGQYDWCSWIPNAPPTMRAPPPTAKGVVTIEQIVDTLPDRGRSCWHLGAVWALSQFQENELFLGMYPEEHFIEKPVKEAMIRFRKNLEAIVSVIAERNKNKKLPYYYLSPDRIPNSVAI

[2] = Cytotoxicity against mouse BMM cells assessed as cell survival after 4 days by MTT assay; type: cell-based; settings: bmmc, 96 h
In short: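 BMMs were kept in α-MEM with M-CSF (30 ng/mL) with or without compound (10 µM) for 4 days. MTT was added for 5 h in the dark, then 10% SDS in 0.01 M HCl was added overnight. Absorbance was read at 570 nm. Mean ± SD, three independent experiments.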

BMMC = assay: Antiosteoclast activity in mouse BMM cells assessed as reduction of LPS-induced osteoclast formation at 10 uM after 4 days by TRAP+ staining based light microscopy; type: functional, cell-based
Mus musculus = assay: Antiosteoclast activity in mouse assessed as reduction of LPS-induced osteoclast formation in calvarial bone at 5 mg/kg, ip administered daily with LPS challenge after first day of compound dosing measured 6 days after LPS injection; type: functional, organism-based
In short: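 Six-week-old male mice, three groups, received compound at 5 mg/kg ip daily or vehicle (corn oil/DMSO 9:1). After one day, LPS (5 mg/kg) or PBS was injected subcutaneously over the calvaria. Mice were killed 6 days post-LPS. Whole calvariae were fixed in 4% paraformaldehyde and TRAP-stained, and TRAP⁺ area was quantified by image analysis.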

[3] = target: T2, Tumor necrosis factor ligand superfamily member 11 (Mus musculus) (UniProt O35235); settings: BMM, 10 uM
T2 sequence (whole entry): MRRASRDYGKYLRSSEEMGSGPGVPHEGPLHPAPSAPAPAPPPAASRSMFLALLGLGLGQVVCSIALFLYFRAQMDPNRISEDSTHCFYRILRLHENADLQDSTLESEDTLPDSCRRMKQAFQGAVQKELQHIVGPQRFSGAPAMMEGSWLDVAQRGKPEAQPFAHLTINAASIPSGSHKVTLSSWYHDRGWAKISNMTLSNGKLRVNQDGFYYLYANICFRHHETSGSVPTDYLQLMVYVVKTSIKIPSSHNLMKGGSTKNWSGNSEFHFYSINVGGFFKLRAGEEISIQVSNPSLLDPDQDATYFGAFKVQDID

[4] = target: T2, Tumor necrosis factor ligand superfamily member 11 (Mus musculus); settings: BMMC, 10 uM
[5] = target: T2, Tumor necrosis factor ligand superfamily member 11 (Mus musculus); settings: BMM, 10 uM; remark: listed apart in the source
[6] = target: T2, Tumor necrosis factor ligand superfamily member 11 (Mus musculus); settings: BMM, 10 uM; remark: listed apart in the source
[7] = target: T2, Tumor necrosis factor ligand superfamily member 11 (Mus musculus); settings: BMM, 10 uM; remark: listed apart in the source

pIC50 [1] | SMILES | Activity [2] | Activity (BMMC) | Activity (Mus musculus) | inhibition [3] | inhibition [4] | inhibition [5] | inhibition [6] | inhibition [7]
5.39 | N/C(=N\O)c1ccc(OCCCCC(=O)Nc2ccc3oc(Nc4ccccc4)nc3c2)cc1 | – | – | – | – | – | – | – | –
5.76 | CCc1ccc(Nc2nc3cc(NC(=O)CCCCOc4ccc(/C(N)=N/O)cc4)ccc3o2)cc1 | Non-toxic | Active | Active | Active | inactive | Active | Active | Active
5.31 | COc1ccc(Nc2nc3cc(NC(=O)CCCCOc4ccc(/C(N)=N/O)cc4)ccc3o2)cc1 | – | – | – | – | – | – | – | –

Source: ChEMBL document CHEMBL3627666, “5-Lipoxygenase inhibitors suppress RANKL-induced osteoclast formation via NFATc1 expression” (Bioorg Med Chem, 2015)
